The source of these data is ChEMBL document CHEMBL1121403, “Synthesis and mutagenicity of A-ring reduced analogues of 7,12-dimethylbenz[a]anthracene” (1980).

Assay [1] has as its system Salmonella typhimurium. Kind of assay: Mutagenic activity by measuring net reverent colonies per 10 ug of compound with Salmonella Typhimurium (TA1537 strain) in presence of S9 fraction. It is filed as functional, Salmonella enterica subsp. enterica serovar Typhimurium. The essentials: (§1)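 Frame-shift strain TA1537 in Ames soft-agar plating with doses given in Me2SO, tested at up to 15 or 10 μg/plate with and without S-9 (PCB-induced rat liver, 20 μL/plate). Duplicate plates per dose, triplicate spontaneous. Scored mutagenic if reversion was dose-dependent and at least twice spontaneous. Values were normalized to net revertants per 10 μg.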

In assay [2] the test system is Salmonella typhimurium. Kind of assay: Mutagenic activity by measuring net reverent colonies per 10 ug of compound with Salmonella Typhimurium (TA1537 strain) in absence of S9 fraction; - indicates no mutagenic response. Conditions: Salmonella enterica subsp. enterica serovar Typhimurium. It is filed as functional, organism-based. The essentials:
as §1

The subject of assay [3] is Salmonella typhimurium. The assay can be described thus: Mutagenic activity by measuring net reverent colonies per 10 ug of compound with Salmonella Typhimurium (TA 98 strain) in presence of S9 fraction. Type of assay: functional, Salmonella enterica subsp. enterica serovar Typhimurium. In short, it runs like this: (§2)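 Standard Ames soft-agar plating with doses given in Me2SO. Five or more doses from 1 to ≥10 μg/plate were tested with and without S-9 mix from PCB-induced rat liver, at 20 μL S-9/plate from a common pool. Duplicate plates per dose, triplicate for spontaneous revertants. 2-Aminoanthracene served as activation control. Net revertants per 10 μg came from regression of the linear dose-response portion.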

The test system of assay [4] is Salmonella typhimurium. Kind of assay: Mutagenic activity by measuring net reverent colonies per 10 ug of compound with Salmonella Typhimurium (TA 100 strain) in presence of S9 fraction. Type of assay: functional, Salmonella enterica subsp. enterica serovar Typhimurium. In short, it runs like this:
as §2

Assay [5] has as its system Salmonella typhimurium. Kind of assay: Mutagenic activity by measuring net reverent colonies per 10 ug of compound with Salmonella Typhimurium (TA 98 strain) in absence of S9 fraction; - indicates no mutagenic response. Type of assay: functional, organism-based. Conditions: Salmonella enterica subsp. enterica serovar Typhimurium. The essentials:
as §2

Assay [6] deals with Salmonella typhimurium. Kind of assay: Mutagenic activity by measuring net reverent colonies per 10 ug of compound with Salmonella Typhimurium (TA 100 strain) in absence of S9 fraction; - indicates no mutagenic response. Conditions: Salmonella enterica subsp. enterica serovar Typhimurium. Type of assay: functional, organism-based. The essentials:
as §2

Assay [7] deals with Salmonella typhimurium. Kind of assay: Mutagenic activity by measuring net reverent colonies per 10 ug of compound with Salmonella Typhimurium (TA 98 strain) in absence of S9 fraction. It is filed as functional, Salmonella enterica subsp. enterica serovar Typhimurium. The essentials: as §2
For assay [8], the system named is Salmonella typhimurium. The assay can be described thus: Mutagenic activity by measuring net reverent colonies per 10 ug of compound with Salmonella Typhimurium (TA1537 strain) in absence of S9 fraction. It is filed as functional, Salmonella enterica subsp. enterica serovar Typhimurium. The essentials: as §1
Assay [9] has as its system Salmonella typhimurium. Kind of assay: Mutagenic activity by measuring net reverent colonies per 10 ug of compound with Salmonella Typhimurium (TA 100 strain) in absence of S9 fraction. Type of assay: functional, Salmonella enterica subsp. enterica serovar Typhimurium. In short, it runs like this: as §2
Assay [10] has as its system Salmonella typhimurium. The assay can be described thus: Mutagenic activity by measuring net reverent colonies per 10 ug of compound with Salmonella Typhimurium (TA1537 strain) in presence of S9 fraction; - indicates no mutagenic response. Conditions: Salmonella enterica subsp. enterica serovar Typhimurium. Type of assay: functional, organism-based. The essentials:
as §1

The structures appear in SMILES notation.

On to `Cc1c2ccccc2c(C)c2c1ccc1ccccc12`, for which the Activity with Salmonella typhimurium [1] is 15; in the assay on Salmonella typhimurium [2] it was “Not toxic”; in the assay on Salmonella typhimurium [3] it was 58; in the assay with Salmonella typhimurium [4], 489; with Salmonella typhimurium [5], “Not toxic”; in the assay with Salmonella typhimurium [6] it was “Not toxic”.
For the compound `Cc1c2ccccc2c(C)c2c3c(ccc12)CCCC3`, the Activity amounted to 47 in the assay with Salmonella typhimurium [7]; 7 with Salmonella typhimurium [1]; 42 with Salmonella typhimurium [8]; 173 in the assay with Salmonella typhimurium [9]; 78 in the assay with Salmonella typhimurium [3]; 270 in the assay on Salmonella typhimurium [4].
Turning to `Cc1c2ccccc2c(C)c2c3c(ccc12)C=CCC3`, the Activity with Salmonella typhimurium [7] was 146; in the assay on Salmonella typhimurium [9] it was 58; in the assay on Salmonella typhimurium [2] it was “Not toxic”; in the assay on Salmonella typhimurium [3], 25; with Salmonella typhimurium [10], “Not toxic”; with Salmonella typhimurium [4] it was 69.
